Only some compounds are listed: those with a hit (about 2.6% of all), similar ones and a draw of the others.
TDP2 absorb – blocks human TDP2 phosphodiesterase activity; recombinant TDP2, T5PNP hydrolysis, p-nitrophenol absorbance 415 nm; inhibition, % at 12.8 µM; hit rate 0.34% among 370,000;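 active means inhibition above the mean of all tested compounds plus 3 SD, set per campaign, cut at about 25% in these data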
Target sequence (O95551 whole entry, looked up): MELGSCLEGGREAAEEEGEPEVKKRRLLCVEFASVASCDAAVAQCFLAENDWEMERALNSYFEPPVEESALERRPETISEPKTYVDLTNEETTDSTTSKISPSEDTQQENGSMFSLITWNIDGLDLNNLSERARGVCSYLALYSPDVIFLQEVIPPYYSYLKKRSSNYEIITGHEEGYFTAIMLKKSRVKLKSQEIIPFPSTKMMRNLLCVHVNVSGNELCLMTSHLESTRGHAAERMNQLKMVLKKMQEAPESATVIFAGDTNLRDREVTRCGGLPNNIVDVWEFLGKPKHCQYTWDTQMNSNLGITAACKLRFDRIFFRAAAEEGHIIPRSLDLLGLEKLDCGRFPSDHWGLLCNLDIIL
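System: recombinant human TDP2 / Amount: 120 nM TDP2 per well / Also added: 5 mM T5PNP chromogenic substrate / Doses: 12.8 µM single point, 1% DMSO / Incubation: 2 h at 37 °C / Detection: p-Nitrophenol epi absorbance / Evaluation: % inhibition relative to enzyme-containing and enzyme-free wells / Repeats: singlicate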
Apaf1 inhib – human Apaf-1 inhibition; O14727; reconstituted apoptosome caspase-3 activity, DEVD-Rh110 fluorescence; AID 489030; inhibition, % at 20 µM; hit rate 0.71% among 330,000; active means inhibition of at least 40% at 20 µM
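Material: reconstituted apoptosome with Apaf-1, cytochrome c, caspase-9, procaspase-3, dATP; medium: pH 7.5 Hepes buffer with CHAPS, BSA, DTT; also added: cytochrome c and DEVD-Rh110 substrate; timing: 30 min plus 50 min, RT; signal: Rh110 fluorescence intensity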
PRMT1 FP inh – inhibitors of human PRMT1; AID 652257; inhibition, % at 2.79 µM; hit rate 1.3% among 370,000; recombinant PRMT1, activity-based probe fluorescence polarization;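 active means inhibition above about 21% made by adding two undisclosed values, limit read from the data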
PAD4 FP inh – inhibitors of human PAD4; hit rate 0.41% among 330,000; inhibition, % at 6.36 µM; recombinant PAD4, RCA probe fluorescence polarization; Q9UM07;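 active means percent inhibition above a cutoff equal to the mean of all tested compounds plus 3 SD, cut at about 15% in these data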
GSTO1 inh – blocks human GSTO1 in RBBP9 counter-screen; recombinant GSTO1, activity-based probe fluorescence polarization; inhibition, % at 5.96 µM; hit rate 1.1% among 300,000; AID 1974;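 active means inhibition above the campaign mean inhibition plus 3 SD, cut at about 35% in these data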
Target sequence (P78417 whole entry, looked up): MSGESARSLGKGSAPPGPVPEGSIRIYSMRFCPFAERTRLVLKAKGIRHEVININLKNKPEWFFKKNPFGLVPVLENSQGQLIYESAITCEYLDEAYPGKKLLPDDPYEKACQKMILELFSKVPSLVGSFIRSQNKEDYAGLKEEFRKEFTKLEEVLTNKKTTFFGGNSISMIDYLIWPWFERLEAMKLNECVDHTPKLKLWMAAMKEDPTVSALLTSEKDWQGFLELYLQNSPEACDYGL
Numbers stand for hits; – = inactive; · = not tested or not shown.

SMILES | TDP2 absorb | Apaf1 inhib | PRMT1 FP inh | PAD4 FP inh | GSTO1 inh
CN(C(=O)COC(=O)c1cc(S(=O)(=O)N2CCOCC2)c(Cl)cc1Cl)C1CCS(=O)(=O)C1 (stereo unspecified) | – | – | – | – | 54.4
C#CCOCCOCCOCCNc1nc(N2CCN(C(=O)CCCCCCCCCCNC(=O)[C@H]([C@@H](C)CC)n3cc(CCCCN=C(N)N)nn3)CC2)nc(N2CCN(C(=O)CCCCCCCCCCNC(=O)[C@@H]([C@H](C)O)n3cc(C)nn3)CC2)n1 | · | 44.9 | · | – | –
Cc1ccc(C2CC(=O)N3CN(c4ccc(Br)cc4)CSC3=C2C#N)o1 (stereo unspecified) | – | – | 82 | – | –
O=C(Nc1ccc2c(c1)OCO2)N1CCC(c2nc3ccc(Cl)cc3[nH]2)CC1 | – | · | – | · | ·
CC1OC2(C)OC(=N)C1(C#N)C(C#N)(C#N)C2c1ccccc1 (stereo unspecified) | – | – | 24.8 | 25.1 | –
COc1ccc(C(=O)NC2CCN(C(=S)Nc3ccc(C)cc3)CC2)cc1 | – | – | – | – | –
COc1cccc(NC(=O)C2CCC(CNS(=O)(=O)c3ccc4c(c3)CC(C)N4C(C)=O)CC2)c1 (stereo unspecified) | – | – | – | – | 35.3
O=C1NC(=Nc2ccc(Cl)cc2)/C(=C/c2ccco2)S1 | – | – | – | – | –
C#CCOCCOCCOCCNc1nc(N2CCN(C(=O)CCCCCCCCCCNC(=O)[C@@H](CCC(=O)O)n3cc(CCCCCN)nn3)CC2)nc(N2CCN(C(=O)CCCCCCCCCCNC(=O)[C@H](CO)n3cc(CCCSC)nn3)CC2)n1 | · | – | · | – | –
NC(=S)N/N=C/c1cccc(O)c1O | – | – | – | – | 84.1
CC(=O)c1cccc(N2Cc3ccccc3C2=NC(=O)CCl)c1 | – | – | – | – | 78
CCOc1ccccc1NC(=O)C(NCC1CCCCC1)c1ccccc1 (stereo unspecified) | – | – | – | – | –
CCc1nn(CCCC(=O)NCc2ccccc2Br)c(=O)c2cc3occc3n12 | – | 46 | – | – | –
COC(=O)c1ccc(NC(=O)c2ccc(NC(=O)c3ccco3)cc2)cc1 | – | 43.8 | – | – | –
CSCCC(C(=O)NC1CCCC1)n1c(C2CC2)nc2ccccc21 (stereo unspecified) | – | · | – | · | ·
CC(C)(C)c1ccc(C(=O)/C=C2\NC(=O)CS2)cc1 | – | – | – | – | –
NC(=S)N/N=C/c1ccccc1O | – | – | – | – | –
CS(=O)(=O)N1N=C(c2ccco2)CC1c1ccc(Cl)cc1 (stereo unspecified) | – | – | – | – | –
COc1ccc2[nH]c3c4c(ccc3c2c1)C(=O)C=CC4=O | – | 45 | – | · | ·
COc1ccc(NC(=O)NNC(=O)CCc2ccc(O)c(O)c2)cc1OC | – | – | 23 | – | –
Cc1sc2ncnc(NCCCN3CCCC3=O)c2c1C | – | – | – | – | 37
O=C(COc1ccc(Cl)cc1)NC1=NN(c2ccccc2)C(=O)C1 | – | – | – | – | 40
Cc1cc(-c2n[nH]c(=S)n2N=Cc2ccc(O)cc2)n[nH]1 | – | · | – | · | ·
CCc1c(-c2cccc(Cl)c2)ncn1Cc1cccc(-c2ccccc2)c1 | – | · | – | · | ·
Cc1nc2c(-c3ccccc3)c(C)nn2c(C)c1CCC(=O)NCc1ccco1 | – | – | – | – | –
SMILES | TDP2 absorb | Apaf1 inhib | PRMT1 FP inh | PAD4 FP inh | GSTO1 inh
COc1ccc(C(=O)NCCONC(=O)c2ccc(OC)cc2)cc1 | – | – | – | – | –
Cc1cc(C)nc(SCNC(=O)c2ccc(F)cc2)n1 | – | – | 26 | – | 36
C#CCOCCOCCOCCNc1nc(N2CCN(C(=O)CCCCCCCCCCNC(=O)[C@H](CCCCN)n3cc(CCO)nn3)CC2)nc(N2CCN(C(=O)CCCCCCCCCCNC(=O)[C@H](CCCCN)n3cc(C[C@@H](C)CC)nn3)CC2)n1 | · | 68 | · | – | –
COc1cc2ccccc2cc1C(=O)Nc1sc2c(c1C(N)=O)CCN(C(C)C)C2 | – | 51.2 | – | – | –
CCN(C(=O)COC(=O)c1cc(-c2ccc(C)o2)nc2ccccc12)C1CCS(=O)(=O)C1 (stereo unspecified) | – | – | 23 | – | –
O=C(COC(=O)c1ccccc1Sc1ccc(C(F)(F)F)cc1[N+](=O)[O-])NC(=O)NC1CCCC1 | – | 40 | – | – | –
CC(C(=O)NC1C=CS(=O)(=O)C1)N1C(=O)/C(=C\c2ccccc2)SC1=S (stereo unspecified) | – | – | – | – | –
CCCC(=O)N(Cc1cc(=O)[nH]c2ccccc12)c1ccccc1 | – | – | – | – | –
Cc1sc2nc(CSCC(=O)N(C)CC(=O)Nc3ccc(F)cc3)[nH]c(=O)c2c1C | – | – | 23 | – | –
Cc1ccc(SCC2=NN(c3nc(C)cc(C)n3)C(=O)C2)cc1 | – | – | – | – | 37
CCOc1ccc(CCN2C(=O)C(=O)N([C@@H](CC(C)C)CN3CCC[C@H]3CN3C(=O)C(=O)NC[C@@H]3CC(C)C)C[C@@H]2CC(C)C)cc1 | – | · | – | · | ·
CCCCC1=CC2=CC(=O)C(C)(OC(=O)CC)C(=O)C2=CN1CC(C)C (stereo unspecified) | – | – | – | – | –
COc1c(Cl)ccc(Cl)c1C(=O)NC(=S)N1CCOCC1 | – | – | – | – | –
COc1ccc(S[C@]2(C(=O)N(C)C)CC(=O)N(C(=O)Nc3ccc(C)c(Cl)c3)[C@@H]2c2ccc(OC)cc2)cc1 | – | · | – | · | ·
O=[N+]([O-])c1ccc(O)c(/C=N/n2cnc3ccccc32)c1 | – | – | – | – | –
O=C(COC(=O)c1ccc([N+](=O)[O-])s1)NCCc1ccccc1 | · | – | · | – | ·
COc1ccc(OCC(=O)Nn2c(-c3ccc(OC)cc3)nc3ccccc3c2=O)cc1 | – | – | – | – | –
Cc1noc(C)c1-c1ccc(C(=O)Nc2ccccc2)c2occc12 | – | · | – | · | ·
Cc1ccc(-n2nc3cc(C)c(N)cc3n2)cc1 | – | – | – | – | –
CCC(C)(C)n1nnnc1C(c1cc2cc(C)ccc2[nH]c1=O)N1CCCC1 (stereo unspecified) | – | – | 22.4 | – | –
COc1ccc(-c2nc3ccccc3c(=O)n2NC(=S)N(C)C)cc1 | – | – | 24 | – | –
c1cc2c3c(cccc3c1)C(N1CCCCC1)=N2 | · | 90.9 | · | – | –
Cn1c(SCC(=O)N/N=C/C=C\c2ccco2)nc2ccccc21 | – | – | – | – | –
C#CCOCCOCCOCCNc1nc(N2CCN(C(=O)CCCCCCCCCCNC(=O)[C@H](CCCCN)n3cc(C[C@@H](C)CC)nn3)CC2)nc(N2CCN(C(=O)CCCCCCCCCCNC(=O)[C@H](CCCN=C(N)N)n3cc(C[C@@H](C)CC)nn3)CC2)n1 | · | 55 | · | – | –
CCCCCCCCCCn1c2c(c(=N)c3c1CCC3)CCC2 | – | 74 | – | – | –
COC(=O)c1c(NC(=O)CN2CCN(c3ccccc3Cl)CC2)sc(C)c1C | – | – | – | – | 36.6
